{"data": "Assay results pooled from the literature", "target": "Protein kinase C gamma type (PRKCG, Homo sapiens, UniProt P05129)", "note": "Compare with care: the assays were run in different laboratories."}
{"SMILES": "FC(F)(F)Oc1cccc(-c2cnc3ccc(-c4ccncc4)nn23)c1", "assay": "enzyme activity, inhibitor, radiometric", "setting": "1 µM", "measurement": "activity vs control", "result": "96%"}
{"SMILES": "N#CCCc1ccc2c(c1)-c1[nH]c3ccc([N+](=O)[O-])cc3c1CC(=O)N2", "assay": "cell-free assay", "setting": "0.5 µM", "measurement": "remaining signal", "result": "93.3%"}
{"SMILES": "Cc1sc(C(=O)NC2COC2)cc1-n1cc(NC(=O)Nc2c(F)cccc2Cl)cn1", "assay": "enzyme activity, inhibitor", "setting": "10 µM", "measurement": "remaining activity", "result": "102%"}
{"SMILES": "CCCOc1ccc(OC)c(F)c1C(=O)c1ccc(C(=O)N[C@@H]2CNC[C@H]2NC(=O)c2ccc3[nH]ncc3c2)cc1", "assay": "enzyme activity, inhibitor", "setting": "10 µM", "measurement": "remaining activity", "result": "73%"}
{"SMILES": "CCOc1cc(-c2nncn2C)ccc1Nc1ncc2cc(C)nc(NCC(C)(C)C)c2n1", "assay": "enzyme activity, inhibitor, FRET", "setting": "1 µM", "measurement": "inhibition", "result": "< 15%"}
{"SMILES": "Cc1ccc(C(=O)NCc2ccsc2)cc1C#Cc1cn(C(C)C)c2ncnc(N)c12", "assay": "enzyme activity, inhibitor", "setting": "1 µM", "measurement": "activity vs control", "result": "97%"}
{"SMILES": "O=C(Nc1cnn(-c2csc(C(=O)NC3COC3)c2)c1)Nc1ccccc1Cl", "assay": "enzyme activity, inhibitor", "setting": "5 µM", "measurement": "remaining activity", "result": "98%"}
{"SMILES": "COc1cc(Nc2cnc(C#N)c(O[C@H](C)CN(C)C)n2)ncc1-c1cnn(C)c1", "assay": "enzyme activity, inhibitor, radiometric", "setting": "10 µM", "measurement": "remaining activity", "result": "80%"}
{"SMILES": "COc1cc(Cl)c(C(=O)N[C@@H](CN[C@H]2CC[C@@H](N)CC2)Cc2ccc(C#N)cc2)cc1-c1ccc(CN[C@H](C)c2ccc(C)cc2)o1", "assay": "enzyme activity, inhibitor", "setting": "1 µM", "measurement": "remaining activity", "result": "98%"}
{"SMILES": "Cc1ccc(Nc2nccc(N(C)c3ccc4c(C)n(C)nc4c3)n2)cc1S(N)(=O)=O", "assay": "enzyme activity, inhibitor", "setting": "10 µM", "measurement": "inhibition", "result": "45%"}
{"SMILES": "CCCS(=O)(=O)Nc1ccc(F)c(C(=O)c2c[nH]c3ncc(-c4ccc(Cl)cc4)cc23)c1F", "assay": "enzyme activity, inhibitor", "setting": "1 µM", "measurement": "inhibition", "result": "< 20%"}
{"SMILES": "COc1cc2ncnc(Nc3ccc(Oc4ccccc4)cc3C)c2cc1OC", "assay": "enzyme activity, inhibitor", "setting": "1 µM", "measurement": "inhibition", "result": "-3%"}
{"SMILES": "CN1CC(Oc2cnc(C#N)cc2-c2ccn3nc(NC(=O)C4CC4)cc3c2)C1", "assay": "enzyme activity, inhibitor", "setting": "1 µM", "measurement": "inhibition", "result": "1%"}
{"SMILES": "Cc1ccc(NC(=O)c2ccc(C)c(C(F)(F)F)c2)cc1C#Cc1nn(C2CCC(O)CC2)c2ncnc(N)c12 (stereo not shown)", "assay": "cell-free assay", "setting": "10 µM", "measurement": "remaining signal", "result": "90%"}
{"SMILES": "CCN(CC)c1ccc(C2=NNC(=O)CC2C)cc1[N+](=O)[O-] (stereo not shown)", "assay": "enzyme activity, inhibitor", "setting": "10 µM", "measurement": "remaining activity", "result": "96%"}
{"SMILES": "CC(C)(C)c1nc2c(s1)c1nc(N)ncc1c1ccc(NS(=O)(=O)c3c(F)cccc3F)c(F)c12", "assay": "enzyme activity, inhibitor, radiometric", "setting": "1 µM", "measurement": "remaining activity", "result": "103%"}
